An excerpt weighted towards active compounds, which were near 9.3% of everything screened.
DAT uptake mod – changed hDAT dopamine uptake under cocaine IC80, either direction, primary screen, cocaine antagonist project, cell-based, LLC-PK1 hDAT, [14C]-dopamine uptake, MLSMR; B-score at 10 µM; actives 1.3% (n = 110,000); AID 449768, 2010; LLC-PK1 hDAT cells, [14C]-dopamine uptake with cocaine IC80; actives deviate in either direction;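 active = Z score or B-score, a plate-position-corrected score, falls beyond the plate's 99.7% confidence bounds, in either direction; inactive = both scores lie inside the 99.7% bounds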;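 note: scored against the spread of the other compound wells on the same plate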
Target sequence (Q01959 whole entry, looked up): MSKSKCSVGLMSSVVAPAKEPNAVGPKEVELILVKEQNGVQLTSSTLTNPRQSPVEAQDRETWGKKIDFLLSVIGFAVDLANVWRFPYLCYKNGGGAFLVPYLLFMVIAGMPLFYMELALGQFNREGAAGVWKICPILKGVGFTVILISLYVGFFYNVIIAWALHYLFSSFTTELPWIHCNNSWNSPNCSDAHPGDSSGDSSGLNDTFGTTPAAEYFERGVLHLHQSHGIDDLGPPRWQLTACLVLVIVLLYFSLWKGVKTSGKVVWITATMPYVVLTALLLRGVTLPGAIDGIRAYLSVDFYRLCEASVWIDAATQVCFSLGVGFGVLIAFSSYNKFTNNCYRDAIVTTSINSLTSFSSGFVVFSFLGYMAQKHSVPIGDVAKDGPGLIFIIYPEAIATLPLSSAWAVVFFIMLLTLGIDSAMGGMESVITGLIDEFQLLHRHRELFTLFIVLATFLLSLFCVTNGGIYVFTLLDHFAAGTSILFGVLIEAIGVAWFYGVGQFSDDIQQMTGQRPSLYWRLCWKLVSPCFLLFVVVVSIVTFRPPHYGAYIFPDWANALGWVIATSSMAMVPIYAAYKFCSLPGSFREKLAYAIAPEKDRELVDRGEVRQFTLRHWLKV
D1 allo mod – D1 CRE-luciferase signal change, two-sided – cell-based, HEK293 D1, dopamine EC30, D1 allosteric modulator project, primary screen; D(1A) dopamine receptor (Homo sapiens), P21728; dopamine EC30 potentiation; actives deviate in either direction; B-score at 10 µM; actives 5.9% (n = 58,000); AID 641, 2007;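 active = luminescence count or its row- and column-corrected plate score outside the 99.7% band of the plate's sample wells, on either side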
PostGolgi yeast – phenotypic screen on post-Golgi transport, primary screen; post-Golgi transport phenotypic cell assay; AID 739, 2007; inhibition, % at 10 µM; actives 0.9% (n = 98,000);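 note: yeast cells grown in 1536-well plates; yeast grown about 18 h at 30C before absorbance read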
PostGolgi ctrl – growth inhibition of yeast control strain, primary screen, counter-screen for post-Golgi transport modulator project; inhibition, % at 10 µM; efflux-deficient yeast background strain, growth absorbance A615, 16 h; AID 738, 2007; actives 5% (n = 98,000)
tolC growth inh – growth inhibitors of E. coli tolC mutant, primary screen, strain BW25113 ΔtolC::kan, 384-well | OD615 | growth inhibition, % at 10 µM (by protocol) | actives 2.2% (n = 65,000) | AID 573, 2007;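 active = growth inhibition at or above a cutoff equal to the mean over every tested compound plus 3 SD, cut at about 60% in these data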;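 note: growth measured after 20 h incubation at 37 °C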
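Signal: optical density read at 615 nm; Assay system: E. coli ΔtolC::kan strain BW25113; Times: 20 h incubation with compound, 37 °C; Dosing: 10 µM final, single dose.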
Ecoli WT expand – growth inhibitors of wild-type E. coli, primary screen, strain BW25113, expanded library, OD600; OD600 absorbance; growth inhibition, % at 100 µM; actives 0.15% (n = 98,000); AID 710, 2007;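 active = growth inhibition above about 50% at one test dose, limit read from the data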;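 note: growth measured after 20 h incubation at 37 °C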
* hit, by the source's call. Cut-off read from the data, not from the text of the source, unless noted: active = inhibition above about 30%; inactive = the rest.

How did COc1ccc(-c2n[nH]c(C)c2-c2cnn(-c3ccccc3)c2)c(O)c1C do in these assays?
DAT uptake mod: -1.2; PostGolgi yeast: -12; PostGolgi ctrl: 50*; Ecoli WT expand: -12

Results for COCCCNc1oc(COc2ccc(Cl)cc2Cl)nc1C#N ?
DAT uptake mod: 2.2*; D1 allo mod: 0.46; PostGolgi yeast: -4; PostGolgi ctrl: 13; tolC growth inh: 50; Ecoli WT expand: 11

How did COc1ccc(C2(C(=O)NCCCN3CCOCC3)CCOCC2)cc1 do in these assays?
DAT uptake mod: 0.88; D1 allo mod: 0.94; PostGolgi yeast: 7; PostGolgi ctrl: 3; tolC growth inh: -32; Ecoli WT expand: -2

Results for COc1ccc(N2C(=O)CSC2c2ccc3c(c2)OCO3)c(OC)c1 (stereo not drawn) ?
DAT uptake mod: -0.67; D1 allo mod: -0.35; PostGolgi yeast: 5; PostGolgi ctrl: 31*; tolC growth inh: 3; Ecoli WT expand: 6

How did CC1(C)Cc2ccccc2-c2nc(NCCCO)n(-c3ccccc3)c(=O)c21 do in these assays?
DAT uptake mod: 1.1; D1 allo mod: 1.2; PostGolgi yeast: 3; PostGolgi ctrl: 13; tolC growth inh: 42; Ecoli WT expand: 8

What do the screens show for `CCOc1ccc(NC(=O)N[C@@H](CCSC)C(=O)OC)cc1`?
DAT uptake mod: 0.51; PostGolgi yeast: -6; PostGolgi ctrl: -2; Ecoli WT expand: 8

What do the screens show for `COc1ccc2c(c1)CCc1c(C(=O)NCc3ccc(F)cc3)noc1-2`?
DAT uptake mod: 0.063; D1 allo mod: -0.17; PostGolgi yeast: -3; PostGolgi ctrl: 5; tolC growth inh: -14; Ecoli WT expand: -1

Results for CCOc1ccccc1OC(=O)c1ccco1 ?
DAT uptake mod: -0.65; D1 allo mod: -0.2; PostGolgi yeast: -2; PostGolgi ctrl: 36*; tolC growth inh: -8; Ecoli WT expand: 9

Results for O=c1cc(CN2CCN(c3ccccc3)CC2)c2c(ccc3ccccc32)o1 ?
DAT uptake mod: -0.017; D1 allo mod: 0.63; PostGolgi yeast: 6; PostGolgi ctrl: 32*; tolC growth inh: 12; Ecoli WT expand: -16

What do the screens show for `Cn1c(/C=N/c2nc3ccccc3[nH]2)nc2ccccc21`?
DAT uptake mod: -2.4*; D1 allo mod: 0.45; PostGolgi yeast: -1; PostGolgi ctrl: 6; tolC growth inh: -9; Ecoli WT expand: 6

Results for CCOC(=O)N1CCN(S(=O)(=O)c2cc(OCC)ccc2OCC)CC1 ?
DAT uptake mod: 0.55; D1 allo mod: -0.15; PostGolgi yeast: 10; PostGolgi ctrl: 11; tolC growth inh: 25; Ecoli WT expand: 5

How did Cc1cc(N2C(=O)C(=O)/C(=C(/O)c3ccc(F)cc3)C2c2cccc(Br)c2)no1 (stereo not drawn) do in these assays?
DAT uptake mod: -0.2; D1 allo mod: 0.26; PostGolgi yeast: 7; PostGolgi ctrl: 11; tolC growth inh: 9; Ecoli WT expand: -1

What do the screens show for `NC(=O)c1ccccc1NS(=O)(=O)c1cccs1`?
DAT uptake mod: -3.2*; D1 allo mod: 0.92; PostGolgi yeast: 2; PostGolgi ctrl: 10; tolC growth inh: 2; Ecoli WT expand: 12

What do the screens show for `COc1ccc(NC2c3ccccc3C(=O)N2c2ccccn2)cc1Cl` (stereo not drawn)?
DAT uptake mod: -0.11; PostGolgi yeast: 7; PostGolgi ctrl: 47*; Ecoli WT expand: -2

Results for O=C(CCn1c(=O)sc2ccccc21)Nc1nc2ccccc2s1 ?
DAT uptake mod: 1.1; PostGolgi yeast: -4; PostGolgi ctrl: 60*; Ecoli WT expand: -11

Results for Cc1cc2ncn(CC(O)COC3CCCCC3)c2cc1C (stereo not drawn) ?
DAT uptake mod: 1.1; D1 allo mod: 0.62; PostGolgi yeast: 13; PostGolgi ctrl: 31*; tolC growth inh: 22; Ecoli WT expand: 3

Results for CC1=C(C)[N+](=O)C2CCCCC2N1[O-] (stereo not drawn) ?
DAT uptake mod: -1.2; D1 allo mod: -0.2; PostGolgi yeast: 2; PostGolgi ctrl: 0; tolC growth inh: -9; Ecoli WT expand: 5

How did Cc1cc(=O)n2c(-c3ccccc3C)n[nH]c2n1 do in these assays?
DAT uptake mod: -1.6; D1 allo mod: -0.84; PostGolgi yeast: 31*; PostGolgi ctrl: 5; tolC growth inh: -36; Ecoli WT expand: -8

How did Cc1cc(NC(=O)CSc2nnc(-c3c[nH]c4ccccc34)n2C)no1 do in these assays?
DAT uptake mod: -0.36
